Data on 21 compounds can be found in ChEMBL document CHEMBL1137307, “Further studies on imidazo[4,5-b]pyridine AT1 angiotensin II receptor antagonists. Effects of the transformation of the 4-phenylquinoline backbone into 4-phenylisoquinolinone or 1-phenylindene scaffolds” (J Med Chem, 2006).

Data set [1] has as its target T1, Angiotensin II receptor (AT-1) type-1 (Rattus norvegicus, UniProt P29089+P25095).
T1 sequence (P29089 whole entry): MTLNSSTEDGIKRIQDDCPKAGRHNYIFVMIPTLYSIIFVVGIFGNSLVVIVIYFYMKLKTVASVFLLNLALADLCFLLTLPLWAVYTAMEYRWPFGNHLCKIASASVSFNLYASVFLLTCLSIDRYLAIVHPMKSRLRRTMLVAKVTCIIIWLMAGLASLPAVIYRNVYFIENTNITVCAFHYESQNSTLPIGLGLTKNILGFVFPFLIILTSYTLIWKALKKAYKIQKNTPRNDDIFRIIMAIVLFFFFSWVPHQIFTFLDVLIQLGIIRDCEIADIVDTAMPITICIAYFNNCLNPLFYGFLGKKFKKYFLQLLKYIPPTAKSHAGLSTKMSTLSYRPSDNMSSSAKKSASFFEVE
T1 sequence (P25095 whole entry): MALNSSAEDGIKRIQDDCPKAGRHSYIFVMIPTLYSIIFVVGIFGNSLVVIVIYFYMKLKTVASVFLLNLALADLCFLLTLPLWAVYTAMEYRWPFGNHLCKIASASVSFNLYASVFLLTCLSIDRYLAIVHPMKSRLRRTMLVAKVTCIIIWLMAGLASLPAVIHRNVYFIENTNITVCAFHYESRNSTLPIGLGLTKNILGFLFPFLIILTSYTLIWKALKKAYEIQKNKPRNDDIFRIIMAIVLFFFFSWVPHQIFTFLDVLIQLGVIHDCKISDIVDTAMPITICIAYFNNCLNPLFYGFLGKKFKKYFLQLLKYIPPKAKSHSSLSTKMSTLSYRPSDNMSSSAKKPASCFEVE
Kind of data set: Displacement of [125I]Sar1,Ile8-Ang2 from AT1 receptor in rat hepatic membrane. The data set is classed as cell membranes, Liver. Put shortly: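 Rat liver membranes from male Wistar rats, prepared by differential centrifugation (750g, then 50 000g), 25 µg protein per well in 50 mM Tris-HCl, 100 mM NaCl, 10 mM MgCl₂, 1 mM EDTA, bacitracin, PMSF, 0.1% BSA, pH 7.4. Nonspecific binding defined with 1 µM Ang II. Filtration read-out. IC50 given as mean ± SEM of three determinations.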

The nature of data set [2]: Apparent permeability from apical to basolateral side of Caco-2 cell. The data set is classed as ADME, cell-based. The following applies: human. Put shortly: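 Caco-2 cells grown in DMEM with 10% FBS on polycarbonate supports, 15-21 days at 37 °C. Compound dosed apically at 10-100 µM final in HBSS with 1% DMSO, at 37 °C, apical-to-basolateral direction. Monolayer integrity checked by [¹⁴C]mannitol permeability. Transported compound measured by HPLC-MS; Papp calculated by equation.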

For data set [3], the target named is T2, Type-1 angiotensin II receptor (Oryctolagus cuniculus, UniProt P34976).
T2 sequence (P34976 whole entry): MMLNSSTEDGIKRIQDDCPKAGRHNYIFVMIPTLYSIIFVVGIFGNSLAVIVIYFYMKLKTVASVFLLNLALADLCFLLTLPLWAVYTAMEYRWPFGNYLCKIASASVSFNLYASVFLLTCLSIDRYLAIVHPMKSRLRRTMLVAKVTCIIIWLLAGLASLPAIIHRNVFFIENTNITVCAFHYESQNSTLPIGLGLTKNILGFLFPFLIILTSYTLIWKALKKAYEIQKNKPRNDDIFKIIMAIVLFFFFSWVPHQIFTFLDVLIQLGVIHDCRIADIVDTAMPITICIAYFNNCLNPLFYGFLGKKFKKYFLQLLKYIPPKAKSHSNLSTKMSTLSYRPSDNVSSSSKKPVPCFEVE
Briefly: Antagonist activity against AT1 receptor assessed as inhibition of Ang2-induced rabbit aortic strip contraction. The data set is classed as functional. The method, boiled down: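 Rabbit aortic strips equilibrated 1 h, washed every 10 min. An Ang II cumulative curve was run, then 30 min washout. Antagonist or vehicle applied for 60 min before a submaximal (70-80%) Ang II challenge, 5 nM in controls. One antagonist concentration per tissue. Response read as % inhibition of contraction; IC50 derived from the regression line.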

A short description of data set [4]: AUC in Sprague-Dawley rat at 3 mg/kg, iv. The data set is classed as ADME, organism-based. On the set-up: dose 3 mg/kg, route intravenous. The settings on record: plasma. The method, boiled down: (§1)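 Fasted Sprague-Dawley rats, 250-300 g, dosed orally or by tail-vein injection. Blood sampled at selected times and plasma analysed by HPLC. t1/2 (terminal), AUC, observed Cmax and tmax calculated from plasma concentration-time data.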

Data set [5] in a line: AUC in Sprague-Dawley rat at 30 mg/kg, po. In kind it is ADME, organism-based. The arrangement: dose 30 mg/kg, route oral. The settings on record: plasma. Put shortly: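 Fasted Sprague-Dawley rats (250-300 g) given compound orally; blood sampled at selected times after dosing, plasma analysed by HPLC, and area under the plasma concentration-time curve calculated.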
A short description of data set [6]: Terminal half life in Sprague-Dawley rat at 3 mg/kg, iv. On the set-up: dose 3 mg/kg, route intravenous. The data set is classed as ADME, organism-based. The following applies: in vivo, read-out: beta t1/2 (converted). Put shortly:
as §1

Data set [7] is described as follows: Terminal half life in Sprague-Dawley rat at 30 mg/kg, po. The data set is classed as ADME, organism-based. The arrangement: dose 30 mg/kg, route oral. The following applies: in vivo, read-out: beta t1/2 (converted). The method, boiled down: as §1
The nature of data set [8]: Cmax in Sprague-Dawley rat at 30 mg/kg, po. In kind it is ADME, organism-based. The arrangement: dose 30 mg/kg, route oral. The following applies: in vivo. The method, boiled down: as §1
Data set [9] can be described thus: Tmax in Sprague-Dawley rat at 30 mg/kg, po. In kind it is ADME, organism-based. On the set-up: dose 30 mg/kg, route oral. The settings on record: in vivo. Put shortly: as §1
The nature of data set [10]: Oral bioavailability in Sprague-Dawley rat at 30 mg/kg, po. The data set is classed as ADME, organism-based. The following applies: in vivo. The method, boiled down:
as §1

Data set [11] can be described thus: Oral bioavailability in Sprague-Dawley rat at 10 mg/kg, po. The following applies: in vivo.

With `CCCCc1nc2c(C)cc(C)nc2n1Cc1ccc(-c2c(C(=O)O)n(C)c(=O)c3ccccc23)cc1`, the IC50 in data set [1] came out at 6.2 nM. For the same compound, the Papp A→B in [2] came to 0.01 ×10⁻⁶ cm/s.
In data set [1], `CCCc1nc2c(C)cc(C)nc2n1Cc1ccc(C2C(C(=O)O)=C(C)c3ccccc32)cc1` (configuration not stated) yielded an IC50 of 47 nM.
Take `CCc1nc2c(C)cc(C)nc2n1Cc1ccc(-c2c(-c3nn[nH]n3)cnc3ccccc23)cc1`: the IC50 worked out at 6.9 nM in data set [1] and 8.9 nM in data set [3]. The Papp A→B in data set [2] was found to be 0.1 ×10⁻⁶ cm/s. For the same compound, the AUC came to 890 ng·h/mL in data set [4] and 4400 ng·h/mL in [5]. In addition, the half-life in data set [6] is 40.8 min; in [7], 60 min. For the same compound, the Cmax in data set [8] came to 4200 ng/mL. The Tmax in [9] was 30 min. Also, the bioavailability in [10] is 49%.
Turning to `CCCc1nc2c(C)cc(C)nc2n1Cc1ccc(C2=C(C(=O)O)C(O)(CC)c3ccccc32)cc1` (configuration not stated), the IC50 in [1] is on record as 15 nM.
For `CCCc1nc2c(C)cc(C)nc2n1Cc1ccc(-c2c(C(=O)O)c(C)nc3ccccc23)cc1`, the IC50 in [1] stood at 9 nM; in data set [3], 13 nM. Further, the area under the curve (AUC) in data set [4] was 500 ng·h/mL. Further, the half-life in [6] was 19.8 min.
For `CCCc1nc2c(C)cc(C)nc2n1Cc1ccc(C2=C(C(=O)NS(C)(=O)=O)C(=O)c3ccccc32)cc1`, the IC50 in data set [1] stood at 54 nM.
With `CCCc1nc2c(C)cc(C)nc2n1Cc1ccc(-c2c(C(=O)O)c(Cl)nc3ccccc23)cc1`, the half-inhibitory concentration (IC50) in data set [1] was 7.7 nM. Further, the AUC in [4] stood at 340 ng·h/mL. Also, the half-life in data set [6] is 18 min.
`CCCc1nc2c(C)cc(C)nc2n1Cc1ccc(C2=C(C(=O)O)C(C)c3ccccc32)cc1` (configuration not stated) returned an IC50 in data set [1] of 99 nM.
With `CCCCc1nc(Cl)c(CO)n1Cc1ccc(-c2ccccc2-c2nn[nH]n2)cc1` [LOSARTAN], in [2], the Papp A→B was 1.15 ×10⁻⁶ cm/s. Also, the AUC in data set [4] stood at 12400 ng·h/mL; in data set [5] it was 74800 ng·h/mL. Further, the half-life was 282 min in data set [6] and 180 min in data set [7]. In addition, the peak level in [8] (Cmax) was 27500 ng/mL. Moreover, the Tmax in data set [9] stood at 30 min. In [10], this compound came in with a bioavailability of 60%.
With `CCCc1nc2c(C)cc(C)nc2n1Cc1ccc(-c2c(C(=O)O)n(C)c(=O)c3ccccc23)cc1`, the IC50 in data set [1] turned out to be 5.7 nM.
Regarding `C=C1C(C(=O)O)=C(c2ccc(Cn3c(CCC)nc4c(C)cc(C)nc43)cc2)c2ccccc21`, the IC50 in data set [1] is on record as 60 nM.
In turn, `CCCCc1nc2c(C)cc(C)nc2n1Cc1ccc(-c2c(-c3nn[nH]n3)n(C)c(=O)c3ccccc23)cc1` showed an IC50 in data set [1] above 300 nM.
As for `CCCc1nc2c(C)cc(C)nc2n1Cc1ccc(-c2c(C(=O)O)c(N)nc3ccccc23)cc1`, the IC50 in data set [1] stood at 4.2 nM; in data set [3], 3.3 nM. The AUC in data set [4] worked out at 520 ng·h/mL. For the same compound, the half-life in [6] was 16.8 min.
For the compound `CCCc1nc2c(C)cc(C)nc2n1Cc1ccc(-c2c(-c3nn[nH]n3)n(C)c(=O)c3ccccc23)cc1`, in data set [1], the IC50 is listed as above 300 nM.
Consider `CCc1nc2c(C)cc(C)nc2n1Cc1ccc(-c2c(C(=O)O)n(C)c(=O)c3ccccc23)cc1`, for which the IC50 in [1] was 5.2 nM; in data set [3], 4.6 nM. In addition, the Papp A→B in [2] worked out at 0.03 ×10⁻⁶ cm/s. In [4], this compound gave an AUC of 630 ng·h/mL. Also, the half-life in data set [6] was 13.2 min. In [11], the bioavailability is 0%.
In data set [1], `CCCc1nc2c(C)cc(C)nc2n1Cc1ccc(C2(C(C(=O)O)C(=O)O)CC(=O)c3ccccc32)cc1` (configuration not stated) came in with an IC50 of 55 nM.
`CCCc1nc2c(C)cc(C)nc2n1Cc1ccc(C2=C(C(=O)O)C(C)(O)c3ccccc32)cc1` (configuration not stated): the IC50 is 11 nM in data set [1] and 33 nM in data set [3].
As for `CCc1nc2c(C)cc(C)nc2n1Cc1ccc(C2=C(C(=O)O)C(=O)c3ccccc32)cc1`, the IC50 in data set [1] was 53 nM.
In turn, `CCCc1nc2c(C)cc(C)nc2n1Cc1ccc(C2(CC(=O)O)CC(=O)c3ccccc32)cc1` (configuration not stated) yielded a concentration for half-maximal inhibition (IC50) in data set [1] of 139 nM.
In data set [1], `CCCc1nc2c(C)cc(C)nc2n1Cc1ccc(C2=C(C(=O)NS(=O)(=O)c3ccccc3)C(=O)c3ccccc32)cc1` gave an IC50 of 131 nM.
`CCc1nc2c(C)cc(C)nc2n1Cc1ccc(-c2c(-c3nn[nH]n3)n(C)c(=O)c3ccccc23)cc1` gave an IC50 in data set [1] above 300 nM.
